These results are taken from ChEMBL document CHEMBL1765083, “Design, synthesis, and biological evaluation of thiazoles targeting flavivirus envelope proteins” (J Med Chem, 2011).

Data set [1] concerns Yellow fever virus. The data set can be described thus: Antiviral activity against Yellow fever virus 17D expressing IRES-luciferase gene infected in BHK cells assessed as inhibition of viral production after 36 hrs by luciferase reporter assay relative to control. Format: functional. In short, it runs like this:
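Controls: uninfected, infected, and DMSO-treated infected cells. After ~36 h at 37 °C, 5% CO2, cells lysed and firefly luciferase luminescence read. IC50 from nonlinear regression versus DMSO-treated infected cells.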
(In general: In a reporter assay the amount or activity of a reporter protein is the signal.)

Data set [2] is described as follows: Growth inhibition of BHK15 cells after 36 hrs by XTT assay. It counts as cell-based, Mesocricetus auratus. To be noted: hamster. The procedure, abridged: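 Uninfected confluent BHK-15 cells (MEM, 10% FBS) overlaid with serial compound dilutions from DMSO stocks, ~36 h at 37 °C, 5% CO2. Medium replaced, XTT substrate added, 2 h at 37 °C, then OD450 read. GI50 calculated relative to cells given 1% DMSO.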
For orientation: Formazan colour is commonly taken as a measure of viable cells.

The subject of data set [3] is Yellow fever virus. Nature of the data set: Antiviral activity against Yellow fever virus 17D expressing IRES-luciferase gene infected in BHK cells assessed as inhibition of viral production at 50 uM after 36 hrs by luciferase reporter assay. Format: functional, cell-based.
Data set [4] is described as follows: Therapeutic index, ratio of GI50 for BHK15 cells to EC50 for Yellow fever virus 17D. Format: cell-based. The note with it: hamster, read-out: TI.
A short description of data set [5]: Half life in rat plasma. It counts as ADME. The procedure, abridged: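 Reconstituted lyophilized rat plasma warmed 15 min at 37 °C, diluted with 0.01 M saline to 80% plasma, then warmed 5 min more. Compound in DMSO added; mixture kept at 37 °C. Timed aliquots quenched in methanol and centrifuged; supernatants analysed by C18 HPLC (85:15 methanol/water, room temperature). Half-life from regression of concentration versus time.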

By GI50 is commonly meant the concentration at which growth is held to half of that of the control. The EC50 is the concentration that produces a half-maximal response. For `COC(=O)c1sc(-c2ccc(Cl)cc2)nc1C=O`, the “inhibition (INH)” value in the data set with Yellow fever virus [1] is reported as 99.9%. Besides, in data set [2], it took 36.4 µM to inhibit growth by half (GI50 at 36 h). Besides, the EC50 with Yellow fever virus [3] came out at 42.8 µM.
With `CONC(=O)c1sc(-c2ccc(Cl)cc2)nc1C(Br)Br`, the “inhibition (INH)” value in the data set on Yellow fever virus [1] is reported as 93.6%. Halving of growth in data set [2] (GI50 at 36 h) required 81.4 µM. Besides, in the data set with Yellow fever virus [3], the EC50 was determined as 1.7 µM.
Taken in the same sequence, the figures for `NC(=O)c1sc(-c2ccc(Cl)cc2)nc1C(Br)Br` were 99.8%, 99.7 µM and 1.7 µM.
For `CN(C)C(=O)c1sc(-c2ccc(Cl)cc2)nc1C(Br)Br` the same measures were 93.2%, 163 µM and 20 µM.
For `CNC(=O)c1sc(-c2ccc(Cl)cc2)nc1C(Br)Br` the same measures were 99.7%, 74.6 µM and 1.8 µM.
On to `CCN(CC)C(=O)c1sc(-c2ccc(Cl)cc2)nc1C(Br)Br`, for which the “inhibition (INH)” value in the data set on Yellow fever virus [1] stood at 99.8%. The same compound came in with a GI50 at 36 h in data set [2] of 63.5 µM. Also, the EC50 in the data set on Yellow fever virus [3] was found to be 13.7 µM.
For `C=CCNC(=O)c1sc(-c2ccc(Cl)cc2)nc1C(Br)Br` the same measures were 99.9%, 40.8 µM and 1.6 µM.
For the compound `CCNC(=O)c1sc(-c2ccc(Cl)cc2)nc1C(Br)Br`, the “inhibition (INH)” value in the data set on Yellow fever virus [1] stood at 99.9%. This compound also showed a GI50 at 36 h in data set [2] of 33.3 µM. Besides, the EC50 in the data set with Yellow fever virus [3] came to 2.7 µM.
For `C#CCNC(=O)c1sc(-c2ccc(Cl)cc2)nc1C(Br)Br` the same measures were 99.7%, 23.9 µM and 1.7 µM.
Taken in the same sequence, the figures for `CCOC(=O)c1sc(-c2ccc(Cl)cc2)nc1C(Br)Br` were 98.1%, 94.6 µM and 8.7 µM.
For `CC(C)OC(=O)c1sc(-c2ccc(Cl)cc2)nc1C(Br)Br` the same measures were 84.4%, 372 µM and 19.9 µM.
Regarding `CCSC(=O)c1sc(-c2ccc(Cl)cc2)nc1C(Br)Br`, in the data set on Yellow fever virus [1], the “inhibition (INH)” value was determined as 99.7%. The compound further showed a GI50 at 36 h in data set [2] of 81.4 µM. In addition, the EC50 in the data set with Yellow fever virus [3] came to 1.6 µM.
A word on the half-life: it is the time needed for the level to fall by half in the phase considered. With `CSC(=O)c1sc(-c2ccc(Cl)cc2)nc1C(Br)Br`, the “inhibition (INH)” value in the data set with Yellow fever virus [1] is reported as 99.6%. Moreover, in data set [2], the GI50 at 36 h amounted to 369 µM. Further, the EC50 with Yellow fever virus [3] worked out at 1.4 µM. The selectivity ratio in data set [4] came out at 256. In data set [5], this compound had a half-life of 24.7 h.
Regarding `CC(=O)c1sc(-c2ccc(Cl)cc2)nc1C(Br)Br`, in the data set on Yellow fever virus [1], the “inhibition (INH)” value came out at 99.9%. The compound further showed a concentration for 50% growth inhibition (GI50) at 36 h in data set [2] of 83.5 µM. Also, the EC50 with Yellow fever virus [3] worked out at 1.3 µM.
Taken in the same sequence, the figures for `CN(C)/C=C/C(=O)c1sc(-c2ccc(Cl)cc2)nc1C(Br)Br` were 99.8%, 38.2 µM and 11.4 µM.
For `O=C(NCCO)c1sc(-c2ccc(Cl)cc2)nc1C(Br)Br` the same measures were 99.8%, 40.8 µM and 2.9 µM.
`O=C(NC[C@@H](O)CO)c1sc(-c2ccc(Cl)cc2)nc1C(Br)Br`: the “inhibition (INH)” value in the data set on Yellow fever virus [1] is listed as 99.9%. This compound had a GI50 at 36 h in data set [2] of 158 µM. The EC50 in the data set with Yellow fever virus [3] was 1.1 µM.
Regarding `CCc1nc(-c2ccc(Cl)cc2)sc1C(=O)OC`, the “inhibition (INH)” value with Yellow fever virus [1] was -56.7%.
For the compound `COC(=O)c1sc(-c2ccc(Cl)cc2)nc1C(C)C`, the “inhibition (INH)” value with Yellow fever virus [1] came out at 14.7%. Further, in data set [2], the GI50 at 36 h worked out at 49.6 µM. The EC50 in the data set on Yellow fever virus [3] stood at 58.7 µM.
As for `COC(=O)c1sc(-c2ccc(Cl)cc2)nc1C(C)(C)C`, the “inhibition (INH)” value in the data set with Yellow fever virus [1] turned out to be 20.9%.
In the case of `CCOC(=O)c1sc(-c2ccc(Cl)cc2)nc1-c1ccco1`, the “inhibition (INH)” value in the data set on Yellow fever virus [1] turned out to be 50.3%. In data set [2], this compound had a 50% growth inhibitory concentration (GI50) at 36 h of 465 µM. The EC50 in the data set with Yellow fever virus [3] was found to be 311 µM.
Taken in the same sequence, the figures for `COCc1nc(-c2ccc(Cl)cc2)sc1C(=O)OC` were 38.1%, 388 µM and 158 µM.
`CNC(=O)c1sc(-c2ccc(Cl)cc2)nc1COC`: in the data set with Yellow fever virus [1], the “inhibition (INH)” value amounted to 99.7%. Besides, halving of growth in data set [2] (GI50 at 36 h) required 50.8 µM. Besides, in the data set with Yellow fever virus [3], the concentration giving a half-maximal response (EC50) worked out at 2.9 µM.
As to `CNC(=O)c1sc(-c2ccc(Cl)cc2)nc1C=O`, the “inhibition (INH)” value in the data set with Yellow fever virus [1] is given as 37.5%.
On the same count and under the same terms, with `COC(=O)c1sc(-c2ccc(Cl)cc2)nc1C#N` the figure was 7.8%.
For the compound `COC(=O)c1sc(-c2ccc(Cl)cc2)nc1C(Cl)Cl`, the “inhibition (INH)” value in the data set on Yellow fever virus [1] turned out to be 99.9%. In addition, halving of growth in data set [2] (GI50 at 36 h) required 34.1 µM. The EC50 with Yellow fever virus [3] was 52.8 µM.
Taken in the same sequence, the figures for `COC(=O)c1sc(-c2ccc(Cl)cc2)nc1CBr` were 99.9%, 74.6 µM and 1.6 µM.
In the case of `COC(=O)c1sc(-c2ccc(Cl)cc2)nc1CS(C)(=O)=O`, the “inhibition (INH)” value with Yellow fever virus [1] is given as -74.7%.
On the same count and under the same terms, to `COC(=O)c1nc(-c2ccc(Cl)cc2)sc1C(=O)OC` belongs 30.1%.
For `COCc1nc(-c2ccc(Cl)cc2)sc1C(=O)N(C)C`, the “inhibition (INH)” value in the data set with Yellow fever virus [1] amounted to 11.3%.
Still for that read-out and setting: to `CN(C)C(=O)c1sc(-c2ccc(Cl)cc2)nc1C=O` belongs 5.5%.
Turning to `COC(=O)c1nc(-c2ccc(Cl)cc2)sc1C(=O)N(C)C`, in the data set on Yellow fever virus [1], the “inhibition (INH)” value is 74%. Besides, the GI50 at 36 h in data set [2] came out at 99.7 µM. Also, the EC50 in the data set with Yellow fever virus [3] was found to be 51 µM.
Consider `Cc1noc(-c2sc(-c3ccc(Cl)cc3)nc2C=O)n1`, for which the “inhibition (INH)” value in the data set with Yellow fever virus [1] came out at 99.6%. The compound further registered a GI50 at 36 h in data set [2] of 163 µM. In the data set with Yellow fever virus [3], the EC50 amounted to 26.5 µM.
Regarding `COC(=O)c1nc(-c2ccc(Cl)cc2)sc1-c1nc(C)no1`, the “inhibition (INH)” value with Yellow fever virus [1] was 1.5%.
Consider `COC(=O)c1sc(-c2ccc(Cl)cc2)nc1C(Br)Br`, for which, in the data set on Yellow fever virus [1], the “inhibition (INH)” value was determined as 99.6%. Moreover, in data set [2], the 50% growth inhibitory concentration (GI50) at 36 h was 222 µM. Also, the EC50 in the data set with Yellow fever virus [3] was 2.8 µM. Moreover, in data set [4], the selectivity ratio was found to be 79. Also, the half-life in data set [5] was 1.42 h.
As to `O=C(N[C@@H]1OC(CO)C(O)[C@H](O)[C@H]1O)c1sc(-c2ccc(Cl)cc2)nc1C(Br)Br` (single isomer, unassigned), the “inhibition (INH)” value in the data set with Yellow fever virus [1] is recorded as 43.4%.
